In ChEMBL document CHEMBL3784994, “Systematic comparison of the mono-, dimethyl- and trimethyl 3-hydroxy-4(1H)-pyridones - Attempted optimization of the orally active iron chelator, deferiprone” (Eur J Med Chem, 2016):

Tests used:
Liver microsome [1] = experiment: Drug metabolism in human liver microsomes assessed as glucuronidation at 10 uM after 24 hrs by mass spectrophotometry in presence of NADPH and UDPGA; type: ADME
Outline: (§1)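 Pooled mixed-gender human liver microsomes (1 mg/mL) with 10 µM hydroxypyridinone in 100 mM PBS, with NADPH and UDPGA systems. Incubated at 37°C for 24 h with gentle shaking, in triplicate; the blank omitted microsomes. Stopped with 4% phosphoric acid and internal standard added, then centrifuged. Cation-exchange SPE, then UPLC–tandem MS on C18 to identify metabolites and quantify % metabolized.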

[2] = Binding affinity to iron(3) assessed as pFe3+ values after 5 mins
Outline: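 Spectrophotometric titration of ligand with iron(III) in 0.1 M KCl, using a 50 mm path cuvette. KOH was added in 0.1 pH unit steps. After readings were stable (<0.001 pH unit over 3 s), there was a 5 min equilibration, then the spectrum was recorded. Constants were fitted with pHab. pFe3+ was computed at total Fe3+ 1 µM, total ligand 10 µM, pH 7.4.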

[3] = Octanol-water partition coefficient, log P of the compound by shake-flask method; type: physicochemical
Outline: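 Shake-flask partition between n-octanol and 25 mM MOPS, pH 7.4, at 25°C. Buffered solution and octanol were mixed at different ratios, stirred vigorously for 15 s, and separated by centrifugation. Aqueous UV absorbance was read before and after partition. P = (A0−A1)Vaq/(A1Vo).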

Liver microsome [4] = experiment: Drug metabolism in human liver microsomes assessed as hydroxylation at 10 uM after 24 hrs by mass spectrophotometry in presence of NADPH and UDPGA; type: ADME; outline: as §1
[5] = Binding affinity to iron(3) assessed as pFe3+ values after 10 to 30 mins

SMILES	Drug metabolism (Liver microsome [1])	Activity [2]	logP [3]	Drug metabolism (Liver microsome [4])	Activity [5]
Cc1cn(C)c(C)c(O)c1=O	metabolite_detected	19.7	-0.51		
Cn1cc(O)c(=O)c(F)c1			-0.85		
Cn1ccc(=O)c(O)c1F			-0.85		
Cc1cc(=O)c(O)c[nH]1		20.1	-0.73		
Cc1nccc(O)c1O	metabolite_detected	20.2	-0.58	metabolite_detected	
COc1c[nH]cc(C)c1=O			-0.51		
Cc1cn(C)cc(O)c1=O	metabolite_detected	20.5	-0.93		
Cn1cc(O)c(=O)cn1			-0.85		17.2
Cc1c(O)c(=O)ccn1C [DEFERIPRONE]	metabolite_detected	20.7		metabolite_detected	20.6
COc1c[nH]cc(CN(C)C)c1=O			-0.85		
COc1c[nH]ccc1=O			-0.85		
Cn1ccc(=O)c(O)n1			-0.85		14.8
Cc1cc(=O)c(F)c[nH]1			-0.51		
Cc1[nH]cc(C)c(=O)c1O	metabolite_detected	19.2	-0.13		
Cc1cc(=O)c(O)cn1C	metabolite_detected	20.4	-1.19		
COc1cn(C)cc(C)c1=O			-0.85		
Cc1c[nH]cc(O)c1=O	metabolite_detected	20.1	-0.59	metabolite_detected	
